Laboratory results as given in ChEMBL document CHEMBL1124495 (1989).
≈ marks a conversion by molar mass, not a printed value.

Key:
Assay type in all cases: functional
Escherichia coli [1] = assay: Activity was determined after peroral administration against Escherichia coli #311(MP) in mouse protection test; conditions: po
Method in brief: (§1)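 CD-1 female mice (20 ± 2 g) infected intraperitoneally with 0.5 mL standardized bacterial suspension: E. coli #311 in trypticase-soy broth, S. aureus Smith in 5% hog gastric mucin. Treated 0.5 h post-infection, oral or subcutaneous, 2-fold dose increments in 0.5 mL 0.2% aqueous agar, five mice per dose. 7-day survival pooled from three tests; ED50 by probit analysis.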

Escherichia coli [2] = assay: Activity was determined after subcutaneous administration against Escherichia coli #311(MP) in mouse protection test; conditions: sc; method in brief: as §1
Escherichia coli [3] = assay: Antibacterial activity carried out in vitro against Escherichia coli #311(MP)
Escherichia coli [4] = assay: Antibacterial activity carried out in vitro against Escherichia coli ATCC 25922
Escherichia coli [5] = assay: Antibacterial activity carried out in vitro against Escherichia coli MOR 84-20
Enterobacter cloacae = assay: Antibacterial activity carried out in vitro against Enterobacter cloacae VHG 84-39
Klebsiella pneumoniae = assay: Antibacterial activity carried out in vitro against Klebsiella pneumoniae CMC 84-31
Pseudomonas aeruginosa = assay: Antibacterial activity carried out in vitro against Pseudomonas aeruginosa K84-16
Serratia marcescens = assay: Antibacterial activity carried out in vitro against Serratia marcescens MOR 84-41
Staphylococcus aureus [6] = assay: Activity was determined after peroral administration against Staphylococcus aureus Smith(MP) in mouse protection test; conditions: po; method in brief: as §1
Staphylococcus aureus [7] = assay: Activity was determined after subcutaneous administration against Staphylococcus aureus Smith(MP) in mouse protection test; conditions: sc; method in brief: as §1
Staphylococcus aureus [8] = assay: Antibacterial activity carried out in vitro against Staphylococcus aureus ATCC 29213
Staphylococcus aureus [9] = assay: Antibacterial activity carried out in vitro against Staphylococcus aureus K82-26
Staphylococcus aureus [10] = assay: Antibacterial activity carried out in vitro against Staphylococcus aureus Smith(MP)
Staphylococcus aureus [11] = assay: Antibacterial activity carried out in vitro against Staphylococcus aureus VGH 84-47
Enterococcus faecalis = assay: Antibacterial activity carried out in vitro against Streptococcus faecalis UCI 85-30

Row | Compound | ED50 (Escherichia coli [1]) [mg/kg] | ED50 (Escherichia coli [2]) [mg/kg] | MIC (Escherichia coli [3]) [µg/mL] | MIC (Escherichia coli [4]) [µg/mL] | MIC (Escherichia coli [5]) [µg/mL] | MIC (Enterobacter cloacae) [µg/mL] | MIC (Klebsiella pneumoniae) [µg/mL] | MIC (Pseudomonas aeruginosa) [µg/mL] | MIC (Serratia marcescens) [µg/mL] | ED50 (Staphylococcus aureus [6]) [mg/kg] | ED50 (Staphylococcus aureus [7]) [mg/kg] | MIC (Staphylococcus aureus [8]) [µg/mL] | MIC (Staphylococcus aureus [9]) [µg/mL] | MIC (Staphylococcus aureus [10]) [µg/mL] | MIC (Staphylococcus aureus [11]) [µg/mL] | MIC (Enterococcus faecalis) [µg/mL]
1 | CN1CCN(c2c(F)c(F)c3c(=O)c(C(=O)O)cn(C4CC4)c3c2F)CC1 | 0.5 | 0.35 | 0.03 (≈ 0.0787 µM) | 0.015 (≈ 0.0393 µM) | 0.06 (≈ 0.157 µM) | 0.06 (≈ 0.157 µM) | 0.06 (≈ 0.157 µM) | 4 (≈ 10.5 µM) | 0.06 (≈ 0.157 µM) | 3.6 | 2.1 | 0.5 (≈ 1.31 µM) | 0.5 (≈ 1.31 µM) | 0.25 (≈ 0.656 µM) | 0.5 (≈ 1.31 µM) | 4 (≈ 10.5 µM)
2 | O=C(O)c1cn(C2CC2)c2cc(N3CCNCC3)c(F)cc2c1=O [CIPROFLOXACIN] | – | – | – | – | – | – | 0.03 (≈ 0.0905 µM) | – | 0.008 (≈ 0.0241 µM) | – | – | 1 (≈ 3.02 µM) | 0.5 (≈ 1.51 µM) | 0.12 (≈ 0.362 µM) | 1 (≈ 3.02 µM) | 2 (≈ 6.04 µM)
3 | CCn1cc(C(=O)O)c(=O)c2c(N3CCOCC3)c(F)c(F)c(F)c21 | – | – | > 128 | > 128 | > 128 | > 128 | > 128 | > 128 | > 128 | – | – | 128 (≈ 359 µM) | 32 (≈ 89.8 µM) | 64 (≈ 180 µM) | 128 (≈ 359 µM) | > 128
4 | CCn1cc(C(=O)O)c(=O)c2c(F)c(F)c(N3CCSCC3)c(F)c21 | – | – | 4 (≈ 10.7 µM) | 4 (≈ 10.7 µM) | 4 (≈ 10.7 µM) | 8 (≈ 21.5 µM) | 8 (≈ 21.5 µM) | 64 (≈ 172 µM) | 2 (≈ 5.37 µM) | – | – | 1 (≈ 2.69 µM) | 1 (≈ 2.69 µM) | 0.5 (≈ 1.34 µM) | 1 (≈ 2.69 µM) | 32 (≈ 85.9 µM)
5 | CCn1cc(C(=O)O)c(=O)c2c(F)c(F)c(N3CCOCC3)c(F)c21 | – | – | 2 (≈ 5.61 µM) | 4 (≈ 11.2 µM) | 4 (≈ 11.2 µM) | 4 (≈ 11.2 µM) | 4 (≈ 11.2 µM) | 64 (≈ 180 µM) | 1 (≈ 2.81 µM) | – | – | 1 (≈ 2.81 µM) | 1 (≈ 2.81 µM) | 1 (≈ 2.81 µM) | 1 (≈ 2.81 µM) | 32 (≈ 89.8 µM)
6 | CCn1cc(C(=O)O)c(=O)c2c(N3CCCC3)c(F)c(N3CCCC3)c(F)c21 | – | – | 128 (≈ 327 µM) | > 128 | > 128 | > 128 | > 128 | > 128 | > 128 | – | – | > 128 | 8 (≈ 20.4 µM) | 128 (≈ 327 µM) | 8 (≈ 20.4 µM) | > 128
7 | CCn1cc(C(=O)O)c(=O)c2cc(F)c(N3CCN(C)CC3)cc21 [PEFLOXACIN] | 1.1 | 0.4 | – | 0.06 (≈ 0.18 µM) | – | – | 0.25 (≈ 0.75 µM) | 4 (≈ 12 µM) | – | 3.1 | 2 | 0.5 (≈ 1.5 µM) | 0.5 (≈ 1.5 µM) | 0.25 (≈ 0.75 µM) | 0.5 (≈ 1.5 µM) | 4 (≈ 12 µM)
8 | CCn1cc(C(=O)O)c(=O)c2c(F)c(F)c(N3CCCC3)c(F)c21 | – | – | 2 (≈ 5.88 µM) | 2 (≈ 5.88 µM) | 4 (≈ 11.8 µM) | > 128 | > 128 | > 128 | 0.5 (≈ 1.47 µM) | – | – | 0.5 (≈ 1.47 µM) | 0.5 (≈ 1.47 µM) | 0.25 (≈ 0.735 µM) | 0.25 (≈ 0.735 µM) | > 128
9 | CN1CCN(c2c(F)c(F)c3c(=O)c(C(=O)O)cn(-c4ccc(F)cc4)c3c2F)CC1 | – | – | 1 (≈ 2.3 µM) | 2 (≈ 4.59 µM) | 2 (≈ 4.59 µM) | 4 (≈ 9.19 µM) | 2 (≈ 4.59 µM) | 32 (≈ 73.5 µM) | 2 (≈ 4.59 µM) | – | – | 2 (≈ 4.59 µM) | 2 (≈ 4.59 µM) | 2 (≈ 4.59 µM) | 4 (≈ 9.19 µM) | 64 (≈ 147 µM)
10 | CCn1cc(C(=O)O)c(=O)c2c(F)c(F)c(N3CCN(C)CC3)c(F)c21 | – | – | 0.25 (≈ 0.677 µM) | 0.12 (≈ 0.325 µM) | 0.25 (≈ 0.677 µM) | 0.5 (≈ 1.35 µM) | 0.5 (≈ 1.35 µM) | 32 (≈ 86.6 µM) | 0.25 (≈ 0.677 µM) | – | – | 2 (≈ 5.42 µM) | 2 (≈ 5.42 µM) | 2 (≈ 5.42 µM) | 2 (≈ 5.42 µM) | 32 (≈ 86.6 µM)
11 | CC(C)n1cc(C(=O)O)c(=O)c2c(F)c(F)c(N3CCN(C)CC3)c(F)c21 | – | – | 4 (≈ 10.4 µM) | 4 (≈ 10.4 µM) | 4 (≈ 10.4 µM) | 8 (≈ 20.9 µM) | 8 (≈ 20.9 µM) | > 128 | 4 (≈ 10.4 µM) | – | – | 64 (≈ 167 µM) | 16 (≈ 41.7 µM) | 32 (≈ 83.5 µM) | 32 (≈ 83.5 µM) | > 128
12 | CCn1cc(C(=O)O)c(=O)c2cc(F)c(N3CCN(C)CC3)c(F)c21 | – | – | 0.06 (≈ 0.171 µM) | 0.06 (≈ 0.171 µM) | 0.12 (≈ 0.342 µM) | 0.25 (≈ 0.712 µM) | 0.25 (≈ 0.712 µM) | 4 (≈ 11.4 µM) | 0.12 (≈ 0.342 µM) | – | – | 0.5 (≈ 1.42 µM) | 0.5 (≈ 1.42 µM) | 0.5 (≈ 1.42 µM) | 0.5 (≈ 1.42 µM) | 8 (≈ 22.8 µM)
13 | CCn1cc(C(=O)O)c(=O)c2c(N3CCN(C)CC3)c(F)c(F)c(F)c21 | – | – | > 128 | > 128 | > 128 | > 128 | > 128 | > 128 | > 128 | – | – | > 128 | > 128 | > 128 | > 128 | > 128
